For one test, the system named is K562. Kind of test: Inhibition of in vitro tumor cell growth of K-562, leukemia cell line. Type of test: functional. Particulars: Homo sapiens.
Another test relates to RXF 393. Kind of test: Inhibition of in vitro tumor cell growth of RXF-393, renal cancer cell line. The format is functional. As to conditions: Homo sapiens.
A further test relates to SF-295. Kind of test: Inhibition of in vitro tumor cell growth of SF-295, CNS tumor cell line. Type of test: functional. As to conditions: Homo sapiens.
The next test has as its system OVCAR-3. In words: Inhibition of in vitro tumor cell growth of OVCAR-3,ovarian cancer cell line. The format is functional. As to conditions: Homo sapiens.
The nature of test [1]: Inhibition of in vitro tumor cell growth of […], melanoma. Type of test: functional. As to conditions: Homo sapiens.
The next test deals with HCT-116. Kind of test: Inhibition of in vitro tumor cell growth of HCT116, colon cancer cell line. The format is functional. Particulars: Homo sapiens.
For another test, the system named is SF-268. Kind of test: Inhibition of in vitro tumor cell growth of SF-268, CNS tumor cell line. The format is functional. As to conditions: Homo sapiens.
For another test, the system named is NCI-H226. Kind of test: Inhibition of tumor cell growth of NCI-H226, non-small-cell lung cell line. Type of test: functional. Particulars: Homo sapiens.
The target of test [2] is T1, Tubulin alpha chain (Sus scrofa, UniProt P02550). Kind of test: Inhibition of tubulin polymerization (ITP). In a few lines: (§1)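 Tubulin polymerization inhibition, with reaction mixtures containing 10 μM tubulin. Result given as IC50.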
T1 sequence (P02550 whole entry, looked up): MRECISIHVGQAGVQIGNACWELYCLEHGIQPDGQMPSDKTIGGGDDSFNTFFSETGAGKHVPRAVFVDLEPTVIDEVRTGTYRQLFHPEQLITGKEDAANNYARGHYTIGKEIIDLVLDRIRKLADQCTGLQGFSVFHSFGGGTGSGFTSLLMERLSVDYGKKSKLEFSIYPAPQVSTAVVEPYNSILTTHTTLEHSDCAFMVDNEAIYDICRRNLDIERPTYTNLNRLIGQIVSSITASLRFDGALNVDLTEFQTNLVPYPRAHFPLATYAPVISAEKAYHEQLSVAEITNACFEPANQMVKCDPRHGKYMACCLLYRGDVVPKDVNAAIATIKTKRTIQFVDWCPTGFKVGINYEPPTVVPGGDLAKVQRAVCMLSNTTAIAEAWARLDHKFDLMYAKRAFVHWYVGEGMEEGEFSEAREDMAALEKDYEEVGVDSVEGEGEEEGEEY
For test [3], the target named is T1, Tubulin alpha chain. Kind of test: (§2) Inhibition of tubulin polymerization. (ITP). Put shortly:
as §1

For test [4], the target named is Tubulin alpha chain (Sus scrofa) (UniProt P02550). Described as §2. Put shortly:
as §1

These results are taken from ChEMBL document CHEMBL1134685, “Antitumor Agents. 211. Fluorinated 2-phenyl-4-quinolone derivatives as antimitotic antitumor agents” (J Med Chem, 2001).

Sequence of Tubulin alpha chain (Sus scrofa) (P02550 whole entry, looked up): as above

Turning to `Fc1ccccc1-c1cc(S)c2cc3c(cc2n1)OCO3`, the GI50 (as a rule, the concentration that inhibits growth by half) is 56.2 µM in the test with K562; 29.5 µM with RXF 393; 11.7 µM with SF-295; 21.4 µM in the test with OVCAR-3; 4.07 µM in test [1]; 5.5 µM with HCT-116. The GI50 with SF-268 was 20 µM; in the test with NCI-H226, 16.6 µM.

In the case of `O=c1cc(-c2ccccc2F)[nH]c2cc3c(cc12)OCO3`, the IC50 (in general, the concentration needed to halve the response being measured) at Tubulin alpha chain [2] is 0.68 µM. This compound also gave a GI50 in test [1] of 0.0209 µM.

`CCOC(=O)COc1cc(-c2ccccc2F)nc2cc3c(cc12)OCO3` yielded an IC50 against Tubulin alpha chain [3] of over 40 µM. For the same compound, the GI50 in the test on K562 is 38 µM; with RXF 393 it was over 100 µM; in the test on SF-295 it was over 100 µM; in test [1] it was 72.4 µM; in the test with HCT-116, 72.4 µM; in the test with SF-268 it was over 100 µM. In addition, the GI50 in the test with NCI-H226 was over 100 µM.

On Tubulin alpha chain [2], `Oc1cc(-c2ccccc2)nc2ccccc12` gave an IC50 of 7.3 µM.

`O=c1cc(-c2ccccc2F)[nH]c2ccc(N3CCCC3)cc12`: half-maximal inhibition in [4] (IC50) was put at 0.46 µM. Further, the GI50 was 0.0324 µM in the test with K562, under 0.01 µM in the test on RXF 393, under 0.01 µM in test [1] and 0.0389 µM in the test with SF-268.

As to `O=C(O)COc1cc(-c2ccccc2F)nc2cc3c(cc12)OCO3`, on Tubulin alpha chain [3], the IC50 was over 20 µM. Also, the GI50 (with K562; in the test on RXF 393; in the test with SF-295; with OVCAR-3; in test [1]; in the test on HCT-116) was over 100 µM each time. Besides, the GI50 with SF-268 and in the test with NCI-H226 was over 100 µM in each case.

As for `O=c1[nH]c(/C=C/c2ccccc2)nc2ccccc12`, on Tubulin alpha chain [3], the IC50 was 5 µM.

`Cn1c(-c2ccccc2)cc(=O)c2ccccc21` yielded an IC50 at Tubulin alpha chain [3] of over 40 µM.

On Tubulin alpha chain [3], `CCOC(=O)CCCOc1cc(-c2ccccc2F)nc2cc3c(cc12)OCO3` registered an IC50 of over 40 µM. The GI50 in test [1] is 57.5 µM; in the test with HCT-116, over 100 µM; in the test with SF-268 it was over 100 µM.

`O=C(O)CCCOc1cc(-c2ccccc2F)nc2cc3c(cc12)OCO3` showed an IC50 at Tubulin alpha chain [3] of 12 µM.
